pIC50: −log10 of the molar value. No end group written: not given here.

One experiment has as its system syndecans. Particulars: membrane-associated proteoglycans; cited from earlier work.
For experiment [1] the following is noted: cited from earlier work.
Another experiment deals with cell attachment. Particulars: cited from earlier work; for cell adhesion (AG73 and EF-1 together): synergetic interaction of syndecan and integrin α2β1.
Experiment [2] concerns the target T1, rec-α5LG45 protein—heparin binding (Mus musculus, UniProt Q61001).
T1 sequence (Q61001 3318-3718): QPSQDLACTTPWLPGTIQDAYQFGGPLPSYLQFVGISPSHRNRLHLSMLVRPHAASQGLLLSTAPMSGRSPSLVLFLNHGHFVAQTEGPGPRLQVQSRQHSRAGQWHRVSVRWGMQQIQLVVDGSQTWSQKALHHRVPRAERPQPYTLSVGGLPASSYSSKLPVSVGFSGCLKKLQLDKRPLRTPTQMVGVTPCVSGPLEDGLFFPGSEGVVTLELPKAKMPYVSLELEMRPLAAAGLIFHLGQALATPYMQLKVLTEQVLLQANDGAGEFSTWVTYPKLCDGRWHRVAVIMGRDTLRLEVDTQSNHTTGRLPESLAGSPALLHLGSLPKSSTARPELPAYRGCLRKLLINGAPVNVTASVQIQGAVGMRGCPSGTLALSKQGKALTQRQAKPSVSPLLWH
Briefly: Peptide inhibition of heparin-binding to rec-α5LG45. The method in brief: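 Mouse laminin α5 LG45 fused to human IgG Fc, expressed in transfected 293T cells, purified on Protein A then heparin-Sepharose. The protein (3 µg), heparin-Sepharose beads (1 mg) and varying peptide amounts were incubated for 1 h at 4 °C in 70 µL of 10 mM Tris-HCl pH 7.4 with 100 mM NaCl. Beads were washed twice. Bound protein was detected by reducing 8% SDS-PAGE and anti-human Fc Western blot with ECL. Run in triplicate.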

The test system of a further experiment is syndecan-1. As to conditions: membrane-associated proteoglycan; cited from earlier work.
A further experiment relates to syndecan-4. Particulars: cited from earlier work.

For KNSFMALYLSKG [A3G75], in the experiment with syndecans, the interaction with syndecans entry is given as “interact with syndecans”. Besides, the heparin-binding entry in experiment [1] is on record as “heparin-binding sequence”. As to DYATLQLQEGRLHFMFDLG [EF-1], in the experiment on cell attachment, the “cell adhesion (AG73 and EF-1 together)” value was “cooperate and induce cell adhesion”. Broadly, the pIC50 is the IC50 on a negative log10 scale, so that one unit is a factor of ten. Low values mean a high IC50, high ones a low IC50. Turning to LVLFLNHGHFVA-NH2 [A5G77, LVLFLNHGHFVA], in experiment [2], the negative logarithm of the IC50 (pIC50) was 5.15. The same measure, in the same setting: under AGQWHRVSVRWG-NH2 [A5G81, AGQWHRVSVRWG] stands 5.23; under KMPYVSLELEMR-NH2 [A5G94, KMPYVSLELEMR], 6.08. On to RKRLQVQLSIRT [AG73], for which, in the experiment on cell attachment, the “cell adhesion (AG73 and EF-1 together)” value is “cooperate and induce cell adhesion”. In addition, the interaction with syndecans result in the experiment with syndecans is “interact with syndecans”. In experiment [1], the heparin-binding result is listed as “the strongest heparin-binding peptide” and the heparin/heparan sulfate binding result is recorded as “heparin/heparan sulfate binding”. Also, the syndecan-1 binding result in the experiment on syndecan-1 is given as “binds syndecan-1”. Take GPLPSYLQFVGI-NH2 [A5G71, GPLPSYLQFVGI]: in experiment [2], the pIC50 was 4.04. Turning to TLFLAHGRLVFM [A4G82], the cell attachment activity entry with cell attachment is on record as “cell attachment activity”. In addition, the interaction with syndecans entry with syndecans is on record as “interact with syndecans”. In the experiment with syndecan-4, the syndecan-4-binding entry was “exhibited heparin- and syndecan-4-binding”. For the same substance, the heparin-binding result in experiment [1] is “exhibited heparin- and syndecan-4-binding”. GLIYYVAHQNQM [AG75]: the heparin-binding result in experiment [1] is listed as “heparin-binding”.

The values are drawn from publication PMC2756285 (Biochemistry, 2009).
